{"data": "Published values gathered from unrelated publications", "target": "Serine/threonine-protein kinase PAK 4 (PAK4, Homo sapiens, UniProt O96013)"}
{"SMILES": "COc1cnc(Nc2cccc(S(N)(=O)=O)c2)nc1N1CCN(c2ccccc2)CC1", "read-out": "binding", "method": "competition with immobilised ligand", "tested at": "1 µM", "remaining binding [%]": 95}
{"SMILES": "Cc1cnc(Nc2ccc(C(=O)N3CCC(N4CCCC4)CC3)cc2)nc1-c1cc2ccccc2s1", "read-out": "binding", "method": "competition with immobilised ligand", "tested at": "1 µM", "remaining binding [%]": 70}
{"SMILES": "c1cnn2ncc(-c3ccnc(N4CCC45COC5)n3)c2c1", "read-out": "binding", "tested at": "1 µM", "remaining binding [%]": 96}
{"SMILES": "O=C(NCCCN1CCOCC1)c1ccc(Nc2nccc(-c3cc4ccccc4s3)n2)cc1", "read-out": "binding", "method": "competition with immobilised ligand", "tested at": "1 µM", "remaining binding [%]": 91}
{"SMILES": "CN(C)c1nccc(-c2cnn3ncccc23)n1", "read-out": "binding", "tested at": "1 µM", "remaining binding [%]": 100}
{"SMILES": "N#Cc1ccccc1CSc1nnc2c(n1)[nH]c1ccccc12", "read-out": "binding", "method": "competition with immobilised ligand", "tested at": "10 µM", "remaining binding [%]": 87}
{"SMILES": "c1cncc(-c2cccc(Nc3nccc(NC4CCCCC4)n3)c2)c1", "read-out": "binding", "method": "competition with immobilised ligand", "tested at": "10 µM", "remaining binding [%]": 83}
{"SMILES": "O=C(NCCCN1CCOCC1)c1ccc(Nc2ncc(Cl)c(-c3ccc(Cl)s3)n2)cc1", "read-out": "binding", "method": "competition with immobilised ligand", "tested at": "1 µM", "remaining binding [%]": 89}
{"SMILES": "CCC(=N\\O)/C(C)=C/c1ccc(F)cc1", "read-out": "cell-free assay", "method": "competition with immobilised ligand", "tested at": "1 µM", "remaining binding [%]": 100}
{"SMILES": "CC1CCCN1c1nccc(-c2cnn3ncccc23)n1 (stereo not shown)", "read-out": "binding", "tested at": "1 µM", "remaining binding [%]": 100}
{"SMILES": "Cc1nc(C2CCN(C(=O)c3ccc(OC(F)(F)F)cc3N)CC2)c2ncc(N3CCN(C)CC3)cc2n1", "read-out": "cell-free assay", "method": "competition with immobilised ligand", "tested at": "1 µM", "remaining binding [%]": 100}
{"SMILES": "C[C@@H]1CN(c2ccc3ncc(-c4ccc5[nH]nc(C6CC6)c5c4)n3n2)C[C@H](C)O1", "read-out": "binding", "method": "competition with immobilised ligand", "tested at": "50 nM", "remaining binding [%]": 90}
{"SMILES": "Cn1cc(Cl)c2c(Oc3c(F)cc(Nc4cc(Cl)nc(N)n4)cc3F)ccnc21", "read-out": "cell-free assay", "method": "competition with immobilised ligand", "tested at": "0.1 µM", "remaining binding [%]": 100}
{"SMILES": "C[C@@H](c1ccc(-n2cnc3c(N)ncnc32)cc1)N1CCc2nn(C)c(Cc3ccccc3)c2C1=O", "read-out": "binding", "method": "competition with immobilised ligand", "tested at": "0.1 µM", "remaining binding [%]": 100}
{"SMILES": "CC(C)(C)c1ccc(-c2nc(CBr)nn2-c2cccc(O)c2)cc1", "read-out": "cell-free assay", "method": "competition with immobilised ligand", "tested at": "10 µM", "remaining binding [%]": 87}
{"SMILES": "F[C@@H]1CCN(c2nccc(-c3cnn4ncccc34)n2)C1", "read-out": "binding", "tested at": "1 µM", "remaining binding [%]": 100}
{"SMILES": "O=C(NCC1CCOCC1)c1n[nH]cc1NC(=O)c1c(F)cccc1F", "read-out": "binding", "method": "competition with immobilised ligand", "tested at": "1 µM", "remaining binding [%]": 99}
{"SMILES": "CNC(=O)Nc1ccc2c(c1)[C@@]1(CC2)OC(=O)N(CC(=O)N(Cc2ccc(F)cc2)[C@@H](C)C(F)(F)F)C1=O", "read-out": "cell-free assay", "method": "competition with immobilised ligand", "tested at": "1 µM", "remaining binding [%]": 95}
{"SMILES": "C[C@@H]1CCN(c2nccc(-c3cnn4ncccc34)n2)C1", "read-out": "binding", "tested at": "1 µM", "remaining binding [%]": 100}
{"SMILES": "O=C(NC[C@@H]1[C@H]2CN(C(=O)OCc3cc(C(F)(F)F)cc(C(F)(F)F)c3)C[C@@H]12)c1ccc2[nH]nnc2c1", "read-out": "cell-free assay", "method": "competition with immobilised ligand", "tested at": "1 µM", "remaining binding [%]": 100}
{"SMILES": "N[C@H]1CCN(c2nccc(-c3cnn4ncccc34)n2)C1", "read-out": "binding", "tested at": "1 µM", "remaining binding [%]": 88}
{"SMILES": "O=C(O)c1cc(-c2ccc(C3CCNCC3)cc2)c2ccc(-c3ccc(C(F)(F)F)cc3)cc2c1", "read-out": "cell-free assay", "method": "competition with immobilised ligand", "tested at": "1 µM", "remaining binding [%]": 100}
{"SMILES": "CN(C)c1ncc(F)c(-c2cnn3ncccc23)n1", "read-out": "binding", "tested at": "1 µM", "remaining binding [%]": 80}
{"SMILES": "CS(=O)(=O)c1cc(C2(NC(=O)c3cncc4c3cnn4-c3ccc(F)cc3)CC2)ccn1", "read-out": "cell-free assay", "method": "competition with immobilised ligand", "tested at": "1 µM", "remaining binding [%]": 100}
{"SMILES": "Nc1ncc2c(n1)-c1c([nH]c3ccc(C#CC4CC4)cc13)CCCC2", "read-out": "binding", "method": "competition with immobilised ligand", "tested at": "1 µM", "remaining binding [%]": 76}
